Laboratory results published in ChEMBL document CHEMBL1135184, “2,4-Disubstituted pyrroles: synthesis, traceless linking and pharmacological investigations leading to the dopamine D4 receptor partial agonist FAUC 356” (Bioorg Med Chem Lett, 2002).

Assays:
[1] = molecular target: D(1A) dopamine receptor (Bos taurus, UniProt Q95136); test: Ability to displace [3H]SCH-23,390 radioligand from bovine Dopamine receptor D1
[2] = molecular target: T1, D(4) dopamine receptor (Homo sapiens, UniProt P21917); test: Ability to displace [3H]spiperone radioligand from cloned human Dopamine receptor D4 in CHO cells; assay type: cell-based
T1 sequence (P21917 whole entry): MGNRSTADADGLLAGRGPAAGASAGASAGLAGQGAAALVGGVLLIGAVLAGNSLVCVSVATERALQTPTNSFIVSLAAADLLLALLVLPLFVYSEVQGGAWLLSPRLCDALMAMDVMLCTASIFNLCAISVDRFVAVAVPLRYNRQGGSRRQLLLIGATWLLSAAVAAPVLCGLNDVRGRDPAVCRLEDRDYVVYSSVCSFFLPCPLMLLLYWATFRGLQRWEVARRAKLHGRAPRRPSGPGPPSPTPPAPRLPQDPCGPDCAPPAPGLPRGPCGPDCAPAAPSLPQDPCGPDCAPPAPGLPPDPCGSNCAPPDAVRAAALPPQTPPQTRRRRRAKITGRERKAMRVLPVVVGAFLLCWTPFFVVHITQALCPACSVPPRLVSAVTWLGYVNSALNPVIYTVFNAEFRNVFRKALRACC

[3] = molecular target: D(3) dopamine receptor (Homo sapiens, UniProt P35462); test: Ability to displace [3H]spiperone radioligand from cloned human Dopamine receptor D3 in CHO cells; assay type: cell-based
Method in brief: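 Human D3 receptor stably expressed in CHO cells, membranes labelled with [3H]spiperone in a competition format.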

[4] = molecular target: T2, D(2) dopamine receptor (Homo sapiens, UniProt P14416); test: Ability to displace [3H]spiperone radioligand from cloned human Dopamine receptor D2 in CHO cells; assay type: cell-based
[5] = molecular target: T1, D(4) dopamine receptor; test: Effective concentration of compound required against human Dopamine D4.2 receptor; assay type: functional
[6] = molecular target: 5-hydroxytryptamine receptor 2A (Sus scrofa, UniProt P50129); test: Ability to displace [3H]-Ketanserin radioligand from porcine 5-hydroxytryptamine 2A receptor
[7] = molecular target: T2, D(2) dopamine receptor; test: Ability to displace […] radioligand from cloned human Dopamine receptor D2 in CHO cells; assay type: cell-based
[8] = molecular target: T3, D(4) dopamine receptor (Homo sapiens) (UniProt P21917)
T3 sequence (whole entry): T1 sequence (P21917 whole entry)

T2 sequence (P14416 whole entry): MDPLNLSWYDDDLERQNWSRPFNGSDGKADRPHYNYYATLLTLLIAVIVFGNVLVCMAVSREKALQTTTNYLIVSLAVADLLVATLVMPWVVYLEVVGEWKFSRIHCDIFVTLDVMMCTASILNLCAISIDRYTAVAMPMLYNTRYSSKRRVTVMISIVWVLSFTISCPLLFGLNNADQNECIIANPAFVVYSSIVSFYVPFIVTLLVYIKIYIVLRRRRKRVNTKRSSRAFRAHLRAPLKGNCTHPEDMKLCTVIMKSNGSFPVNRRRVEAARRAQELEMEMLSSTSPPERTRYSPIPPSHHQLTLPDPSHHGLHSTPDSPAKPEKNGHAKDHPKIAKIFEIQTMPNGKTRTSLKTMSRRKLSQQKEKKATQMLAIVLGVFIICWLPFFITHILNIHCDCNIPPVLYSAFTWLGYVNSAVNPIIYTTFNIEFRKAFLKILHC
Sequence of D(3) dopamine receptor (P35462 whole entry): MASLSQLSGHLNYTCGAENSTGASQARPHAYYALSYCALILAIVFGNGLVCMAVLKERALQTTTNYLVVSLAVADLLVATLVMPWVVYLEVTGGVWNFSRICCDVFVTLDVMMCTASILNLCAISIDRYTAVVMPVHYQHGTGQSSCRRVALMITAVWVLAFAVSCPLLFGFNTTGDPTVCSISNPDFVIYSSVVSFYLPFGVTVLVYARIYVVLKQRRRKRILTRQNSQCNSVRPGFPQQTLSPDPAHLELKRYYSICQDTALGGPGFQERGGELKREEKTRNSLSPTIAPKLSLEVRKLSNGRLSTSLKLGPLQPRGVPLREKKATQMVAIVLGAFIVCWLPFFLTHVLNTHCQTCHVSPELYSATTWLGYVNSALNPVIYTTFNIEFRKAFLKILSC
Sequence of 5-hydroxytryptamine receptor 2A (P50129 whole entry): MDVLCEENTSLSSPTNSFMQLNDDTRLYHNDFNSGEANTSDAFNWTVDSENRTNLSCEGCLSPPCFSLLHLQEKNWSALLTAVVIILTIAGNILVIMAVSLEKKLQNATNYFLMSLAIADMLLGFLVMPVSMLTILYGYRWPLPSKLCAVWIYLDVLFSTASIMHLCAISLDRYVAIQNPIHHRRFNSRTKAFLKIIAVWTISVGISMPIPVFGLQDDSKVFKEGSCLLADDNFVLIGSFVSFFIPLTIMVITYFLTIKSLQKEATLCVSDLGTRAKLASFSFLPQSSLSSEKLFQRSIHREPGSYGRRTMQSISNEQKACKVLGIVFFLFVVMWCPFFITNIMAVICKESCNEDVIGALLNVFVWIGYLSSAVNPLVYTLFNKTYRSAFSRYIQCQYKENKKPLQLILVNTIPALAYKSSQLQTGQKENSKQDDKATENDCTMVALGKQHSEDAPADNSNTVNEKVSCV
Sequence of D(1A) dopamine receptor (Q95136 whole entry): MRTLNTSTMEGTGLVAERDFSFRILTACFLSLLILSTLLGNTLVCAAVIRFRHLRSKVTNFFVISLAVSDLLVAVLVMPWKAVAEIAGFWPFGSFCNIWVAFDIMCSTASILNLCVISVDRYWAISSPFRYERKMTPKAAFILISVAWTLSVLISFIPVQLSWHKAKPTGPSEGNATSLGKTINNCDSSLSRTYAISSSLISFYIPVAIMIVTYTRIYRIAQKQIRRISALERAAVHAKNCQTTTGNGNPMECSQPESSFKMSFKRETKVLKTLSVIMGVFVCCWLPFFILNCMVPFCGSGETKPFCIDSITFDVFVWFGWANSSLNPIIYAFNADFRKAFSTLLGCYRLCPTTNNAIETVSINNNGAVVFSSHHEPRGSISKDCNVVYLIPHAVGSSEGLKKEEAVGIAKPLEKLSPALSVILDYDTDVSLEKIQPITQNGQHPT

Structure (SMILES) | Ki [1] [nM] | Ki [2] [nM] | Ki [3] [nM] | Ki [4] [nM] | EC50 [5] [nM] | Ki [6] [nM] | Ki [7] [nM] | EC50 [8] [nM]
C(#Cc1c[nH]c(CN2CCN(c3ccccc3)CC2)c1)c1ccccc1 | 2700 | 83 | 670 | 550 | – | – | 760 | –
c1ccc(N2CCN(Cc3ccc[nH]3)CC2)cc1 | 5400 | 100 | 570 | 3000 | – | – | 3100 | –
N#Cc1c[nH]c(CN2CCN(c3ccccc3)CC2)c1 | 4600 | 21 | 1800 | 8000 | 5.6 | 610 | 3700 | –

More lines, now with the values ahead:

Ki [1] [nM] | Ki [2] [nM] | Ki [3] [nM] | Ki [4] [nM] | EC50 [5] [nM] | Ki [6] [nM] | Ki [7] [nM] | EC50 [8] [nM] | Structure (SMILES)
2000 | 5.9 | 850 | 580 | 1.9 | 380 | 770 | – | C#Cc1c[nH]c(CN2CCN(c3ccccc3)CC2)c1
2100 | 12 | 540 | 170 | 6.8 | 1300 | 230 | – | c1ccc(-c2c[nH]c(CN3CCN(c4ccccc4)CC3)c2)cc1
1200 | 18 | 720 | 3400 | – | 450 | 2400 | 7.8 | N#Cc1cc(CN2CCN(c3ccccc3)CC2)c[nH]1
